In ChEMBL document CHEMBL5131398, “Novel nucleocapsid protein-targeting phenanthridine inhibitors of SARS-CoV-2” (Eur J Med Chem, 2022) one finds Activity, CC50 and EC50 data, which are given here for 3 compounds.

A word on the CC50: it is the concentration giving 50% cytotoxicity. Broadly, the EC50 is the concentration needed to bring the measured effect to its halfway point.

Data set [1] deals with SARS-CoV-2. Briefly: Antiviral activity against Severe acute respiratory syndrome coronavirus 2 infected in African green monkey Vero E6 cells assessed as inhibition of viral cytopathic effect at 40 uM incubated for 72 hrs by CCK8 assay relative to control. The format is functional. On the set-up: scale not given: the % may be the effect or the level left. Background: Protection from cytopathic effect is a common read-out in antiviral testing.

Data set [2] concerns SARS-CoV-2. Kind of data set: Antiviral activity against Severe acute respiratory syndrome coronavirus 2 infected in African green monkey Vero E6 cells assessed as inhibition of viral cytopathic effect at 1.6 uM incubated for 72 hrs by CCK8 assay relative to control. It is filed as functional. On the set-up: scale not given: the % may be the effect or the level left.
The subject of data set [3] is SARS-CoV-2. Kind of data set: Antiviral activity against Severe acute respiratory syndrome coronavirus 2 infected in African green monkey Vero E6 cells assessed as inhibition of viral cytopathic effect at 0.32 uM incubated for 72 hrs by CCK8 assay relative to control. On the set-up: scale not given: the % may be the effect or the level left. The format is functional.

In data set [4] the test system is SARS-CoV-2. Kind of data set: Antiviral activity against Severe acute respiratory syndrome coronavirus 2 infected in African green monkey Vero E6 cells assessed as inhibition of viral cytopathic effect at 0.064 uM incubated for 72 hrs by CCK8 assay relative to control. It is filed as functional. On the set-up: scale not given: the % may be the effect or the level left.

A further data set concerns Vero C1008. Briefly: Cytotoxicity against African green monkey Vero E6 cells assessed as reduction in cell viability incubated for 72 hrs by CCK8 assay. The format is toxicity, cell-based. The note with it: chlorocebus sabaeus, vero c1008, 72 h. Summed up: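 Vero E6 cells were seeded and grown overnight, then exposed to a range of compound concentrations for 72 h. Viability was read by CCK8. Triplicate.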

The subject of data set [5] is SARS-CoV-2. Briefly: Antiviral activity against Severe acute respiratory syndrome coronavirus 2 infected in African green monkey Vero E6 cells assessed as inhibition of viral cytopathic effect at 200 uM incubated for 72 hrs by CCK8 assay relative to control. Also on record: scale not given: the % may be the effect or the level left. It is filed as functional.
Data set [6] concerns SARS-CoV-2. Kind of data set: Antiviral activity against Severe acute respiratory syndrome coronavirus 2 infected in African green monkey Vero E6 cells assessed as inhibition of viral cytopathic effect at 8 uM incubated for 72 hrs by CCK8 assay relative to control. It is filed as functional. On the set-up: scale not given: the % may be the effect or the level left.
Data set [7] concerns SARS-CoV-2. Briefly: Antiviral activity against Severe acute respiratory syndrome coronavirus 2 infected in African green monkey Vero E6 cells assessed as reduction in viralN-terminal 6-histidine tagged RNA copies at 12.5 uM incubated for 48 hrs by RT-qPCR analysis relative to control. It is filed as functional. On the set-up: scale not given: the % may be the effect or the level left. For orientation: Quantitative PCR measures a nucleic acid by following its amplification.

Data set [8] relates to SARS-CoV-2. Briefly: Antiviral activity against Severe acute respiratory syndrome coronavirus 2 infected in African green monkey Vero E6 cells assessed as reduction in viral RNA copies at 6.25 uM incubated for 48 hrs by RT-qPCR analysis relative to control. It is filed as functional. Also on record: scale not given: the % may be the effect or the level left.
In data set [9] the test system is SARS-CoV-2. Kind of data set: Antiviral activity against Severe acute respiratory syndrome coronavirus 2 infected in African green monkey Vero E6 cells assessed as reduction in viral RNA copies at 50 uM incubated for 48 hrs by RT-qPCR analysis relative to control. The format is functional. On the set-up: scale not given: the % may be the effect or the level left.

Data set [10] concerns SARS-CoV-2. Kind of data set: Antiviral activity against Severe acute respiratory syndrome coronavirus 2 infected in African green monkey Vero E6 cells assessed as reduction in viral RNA copies at 3.125 uM incubated for 48 hrs by RT-qPCR analysis relative to control. It is filed as functional. Also on record: scale not given: the % may be the effect or the level left.
For data set [11], the system named is SARS-CoV-2. Kind of data set: Antiviral activity against Severe acute respiratory syndrome coronavirus 2 infected in African green monkey Vero E6 cells assessed as reduction in viral RNA copies at 100 uM incubated for 48 hrs by RT-qPCR analysis relative to control. It is filed as functional. Also on record: scale not given: the % may be the effect or the level left.

Data set [12] concerns SARS-CoV-2. Kind of data set: Antiviral activity against Severe acute respiratory syndrome coronavirus 2 infected in African green monkey Vero E6 cells assessed as inhibition of viral cytopathic effect incubated for 72 hrs by CCK8 assay. Particulars: Severe acute respiratory syndrome coronavirus 2, Vero C1008, 72 h. It is filed as functional, organism-based.

Take `CCC(CC)COC(=O)[C@H](C)N[P@](=O)(OC[C@H]1O[C@@](C#N)(c2ccc3c(N)ncnn23)[C@H](O)[C@@H]1O)Oc1ccccc1`: the Activity in the data set with SARS-CoV-2 [1] is reported as 97.265%; in the data set on SARS-CoV-2 [2], 56.674%; with SARS-CoV-2 [3], 22.283%; in the data set on SARS-CoV-2 [4] it was 16.557%; with SARS-CoV-2 [5], 81.893%; with SARS-CoV-2 [6], 103.72%. In the data set on Vero C1008, the CC50 was over 200 µM.

As for `CCN1Cc2cc(OC)c(OC)cc2-c2cccc(N)c21`, the Activity in the data set with SARS-CoV-2 [7] amounted to 61.27%; with SARS-CoV-2 [1], 87.56%; in the data set with SARS-CoV-2 [8], 53.79%; with SARS-CoV-2 [2], 69.61%; in the data set on SARS-CoV-2 [3], 44.04%; with SARS-CoV-2 [4], 42.07%. The Activity in the data set on SARS-CoV-2 [9] turned out to be 76.41%; in the data set on SARS-CoV-2 [10], 45.99%; with SARS-CoV-2 [11], 72.33%; with SARS-CoV-2 [5], 97.85%; in the data set with SARS-CoV-2 [6], 73.32%. Besides, in the data set on Vero C1008, the CC50 was over 200 µM. For the same compound, the concentration for a half-maximal effect (EC50) in the data set on SARS-CoV-2 [12] is 3.69 µM.

As to `CCN1Cc2cc(OC)c(OC)cc2-c2cccc(NC(=O)C(F)(F)F)c21`, the Activity with SARS-CoV-2 [7] was 68.79%; in the data set with SARS-CoV-2 [1], 87.41%; in the data set with SARS-CoV-2 [8], 54.85%; in the data set on SARS-CoV-2 [2] it was 84.14%; in the data set with SARS-CoV-2 [3], 66.95%; in the data set on SARS-CoV-2 [4] it was 49.07%. Also, the Activity was 68.9% with SARS-CoV-2 [9]; 56.23% in the data set with SARS-CoV-2 [10]; 97.83% with SARS-CoV-2 [11]; 99.6% in the data set on SARS-CoV-2 [5]; 82.36% in the data set on SARS-CoV-2 [6]. Moreover, the CC50 in the data set with Vero C1008 was over 200 µM. Further, the EC50 in the data set with SARS-CoV-2 [12] came out at 2.18 µM.
